19 compounds from PubChem BioAssay can be followed below.

A short description of experiment [1]: reduced viability of SK-BR-3 breast cancer cells – cell-based, 24 h, human, pilot screen (AID 572).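 Note: compound exposure lasted between 18 and 24 h rather than exactly 24 h; 100% = carrier-treated control wells.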 To be noted: SK-BR-3 viability, CellTiter-Glo luminescence, at 10 µM, stronger effect = lower value. A general note: Cellular ATP, detected with luciferase, serves as a proxy for viable cell number.
The nature of experiment [2]: HUVEC growth inhibition – cell-based, human, primary screen (AID 575;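 active = viability at or below 30% in both replicate assays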;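 note: 100% = median of untreated cell wells with 0.1% DMSO on each plate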). The following applies: HUVEC proliferation, CellTiter-Glo luminescence, 72 h; at 10 µM; stronger effect = lower value. The procedure, abridged: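 Test system: HUVEC primary cells. Quantity: 1250 endothelial cells in each well. Dosing: single-point 10 µM, DMSO 0.1% final. Incubation: 72 h treatment at 37 °C. Measured by: CTG luminescence. Control set: DMSO cell controls and MePR drug controls. Plate: collagen-coated 384-well format.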

A short description of experiment [3]: H69AR cell proliferation blockers – human, duplicate replicates, primary screen (AID 580;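 active = viability at or under a set limit in both replicates, limit being median viability minus 3 SD, cut at about 48% in these data, passing the limit was not always enough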;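 note: 100% = mean luminescence of untreated wells and 0% = no signal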). The following applies: H69AR lung tumor cells viability, ATP luminescence, 72 h; at 10 µM; stronger effect = lower value.
The nature of experiment [4]: MRP1 drug-resistance reversers in H69AR cells – cell-based, doxorubicin co-treatment, pilot screen (AID 601;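 active = viability loss from added drug above about 55%, and viability with drug at most 40%, in both replicates, limit read from the data, passing the limit was not always enough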). To be noted: CellTiter-Glo, 72 h, at 10 µM; for differential viability (reversal): stronger effect = higher value.
Experiment [5] can be described thus: yeast transport mutant growth inhibition pilot in 384-well plates, post-Golgi transport modulator project (AID 636; in the data active = inhibition above about 31%). The following applies: absorbance 615 nm, about 18 h, stronger effect = higher value.
The nature of experiment [6]: growth suppression of yeast trafficking mutant, preliminary HTS, modulators of trafficking downstream of Golgi apparatus project, 1536-format plate, OD 615 nm (AID 637; in the data active = inhibition above about 30%). To be noted: yeast transport mutant growth, absorbance 615 nm, 18 h; stronger effect = higher value.
Where [7] appears, read: H69AR cells + 2 uM doxorubicin, measured here: viability with 2 uM doxorubicin, stronger effect = lower value.
Where [8] appears, read: H69AR cells, compound alone cytotoxicity.

SMILES strings stand for the structures. The source made the active and inactive calls.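 Rule for the calls, unless noted: active = viability at or below 10% of carrier control in both of two separate runs; inconclusive = viability at or below 10% in only one of the two runs; inactive = the rest.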

By viability is commonly meant a read-out of living cells in per cent, often relative to untreated cells. One may read the inhibition as the relative decrease from the control value, in per cent.

`CCOC(=O)c1c(-c2ccc(C)o2)csc1NC(=O)CN1CCN(CC)CC1`: the viability in experiment [1] was 87% (inactive); in experiment [2], 88.6% (inactive); in experiment [3], 80.2% (inactive); in experiment [4] (setting [7]), 86.7%; in experiment [4] (setting [8]), 80.2%. In addition, the differential viability (reversal) in experiment [4] (H69AR cells + 2 uM doxorubicin) is -6.44% (inactive). For the same compound, the results for the inhibition in experiment [5] and in experiment [6] were -7.53% (inactive) and 4.18% (inactive), respectively.

In the case of `COC(=O)CSc1nnc(-c2ccc(OC)cc2OC)o1`, the viability in experiment [1] was 77% (inactive); in experiment [2], 93.1% (inactive); in experiment [3] it was 109% (inactive); in experiment [4] (setting [7]) it was 92.8%; in experiment [4] (setting [8]), 109%. For the same compound, the differential viability (reversal) in experiment [4] (H69AR cells + 2 uM doxorubicin) is 16.5% (inactive). Moreover, the inhibition in experiment [5] is -2.67% (inactive); in experiment [6], -5.64% (inactive).

As to `COc1ccc(-c2noc(COc3ccc(C)c(C)c3)n2)cc1OC`, the viability was 110% (inactive) in experiment [1]; 108% (inactive) in experiment [2]; 94.1% (inactive) in experiment [3]; 96.6% in experiment [4] (setting [7]); 94.1% in experiment [4] (setting [8]). For the same compound, the differential viability (reversal) in experiment [4] (H69AR cells + 2 uM doxorubicin) is -2.45% (inactive). Moreover, the inhibition is -7.3% (inactive) in experiment [5] and -1.64% (inactive) in experiment [6].

Regarding `CCN(CC(=O)Nc1ccc2c(c1)CCC2)Cc1nc2ccccc2c(=O)[nH]1`, the viability in experiment [1] is 77% (inactive); in experiment [2], 81.8% (inactive); in experiment [3], 71.5% (inactive); in experiment [4] (setting [7]), 85.2%; in experiment [4] (setting [8]), 71.5%. The differential viability (reversal) in experiment [4] (H69AR cells + 2 uM doxorubicin) was -13.7% (inactive). In addition, the results for the inhibition in experiment [5] and in experiment [6] were -2.6% (inactive) and 4.73% (inactive), respectively.

As for `CC(=O)SCC(=O)N=c1sc2cc(F)ccc2n1C`, the viability was 90.5% (inactive) in experiment [1]; 75.5% (inactive) in experiment [2]; 93.4% (inactive) in experiment [3]; 96.1% in experiment [4] (setting [7]); 93.4% in experiment [4] (setting [8]). Further, the differential viability (reversal) in experiment [4] (H69AR cells + 2 uM doxorubicin) was -2.64% (inactive). The inhibition was -5.26% (inactive) in experiment [5] and 7.78% (inactive) in experiment [6].

`C=CCn1c(SCC#N)nc2c(c1=O)C(C)(C)Cc1ccccc1-2`: the viability in experiment [1] is 104% (inactive); in experiment [2], 76.2% (inactive); in experiment [3] it was 78.8% (inactive); in experiment [4] (setting [7]) it was 85%; in experiment [4] (setting [8]), 78.8%. Moreover, the differential viability (reversal) in experiment [4] (H69AR cells + 2 uM doxorubicin) is -6.17% (inactive). The inhibition was -5.62% (inactive) in experiment [5] and 3.71% (inactive) in experiment [6].

`Nn1c(SCC(=O)Nc2ccc(S(=O)(=O)N3CCCC3)cc2)nnc1C(F)(F)F`: the viability is 110% (inactive) in experiment [1]; 89.7% (inactive) in experiment [2]; 90.8% (inactive) in experiment [3]; 97.6% in experiment [4] (setting [7]); 90.8% in experiment [4] (setting [8]). In addition, the differential viability (reversal) in experiment [4] (H69AR cells + 2 uM doxorubicin) was -6.72% (inactive). For the same compound, the inhibition in experiment [5] was 0% (inactive); in experiment [6] it was 3.11% (inactive).

For `OC[C@H]1O[C@@H](n2cnc3c(Nc4ccccc4)ncnc32)[C@H](O)[C@@H]1O`, the viability was 95% (inactive) in experiment [1]; 71.9% (inactive) in experiment [2]; 84.4% (inactive) in experiment [3]; 82.1% in experiment [4] (setting [7]); 84.4% in experiment [4] (setting [8]). In addition, the differential viability (reversal) in experiment [4] (H69AR cells + 2 uM doxorubicin) is 2.24% (inactive). In addition, the inhibition in experiment [5] is -2.34% (inactive); in experiment [6] it was 1.17% (inactive).

For `Cc1ccc(OCC(O)Cn2c(NCCc3ccccc3)nc3c2c(=O)[nH]c(=O)n3C)cc1` (configuration not stated), the viability in experiment [1] was 60% (inactive); in experiment [2], 88.8% (inactive); in experiment [3], 93.9% (inactive); in experiment [4] (setting [7]), 99%; in experiment [4] (setting [8]) it was 93.9%. Moreover, in experiment [4] (H69AR cells + 2 uM doxorubicin), the differential viability (reversal) was -5.09% (inactive). For the same compound, the values for the inhibition in experiment [5] and in experiment [6] were -3.97% (inactive) and -1.27% (inactive), respectively.

Take `Nc1cc(=O)[nH]c(SCC(=O)Nc2ccc(Br)cc2)n1`: the viability in experiment [1] is 96% (inactive); in experiment [2], 101% (inactive); in experiment [3], 90.5% (inactive); in experiment [4] (setting [7]) it was 86%; in experiment [4] (setting [8]), 90.5%. The differential viability (reversal) in experiment [4] (H69AR cells + 2 uM doxorubicin) is 4.49% (inactive). Moreover, the inhibition is -0.52% (inactive) in experiment [5] and -4.1% (inactive) in experiment [6].

With `COc1ccc2nc(S(=O)Cc3ncc(C)c(OC)c3C)[nH]c2c1` (configuration not stated), the viability was 88% (inactive) in experiment [1]; 71.1% (inactive) in experiment [2]; 80.8% (inactive) in experiment [3]; 94.1% in experiment [4] (setting [7]); 80.8% in experiment [4] (setting [8]). In experiment [4] (H69AR cells + 2 uM doxorubicin), the differential viability (reversal) is -13.3% (inactive). Also, the values for the inhibition in experiment [5] and in experiment [6] were -1.69% (inactive) and -2.5% (inactive), respectively.

Turning to `COc1cc2c3c(c1)/C(=C1/SC(NC(C)=O)=NC1=O)C(=O)N3C(C)(C)C=C2C`, the viability in experiment [1] is 91% (inactive); in experiment [2], 54.8% (inactive); in experiment [3], 72.2% (inactive); in experiment [4] (setting [7]) it was 80.2%; in experiment [4] (setting [8]), 72.2%. In experiment [4] (H69AR cells + 2 uM doxorubicin), the differential viability (reversal) is -7.9% (inactive). The inhibition in experiment [5] is -10% (inactive); in experiment [6], -1.77% (inactive).

`O=C(NC1CC1)C1CCC(=O)N1C1CCCC1` (configuration not stated): the viability in experiment [1] is 93% (inactive); in experiment [2], 102% (inactive); in experiment [3], 105% (inactive); in experiment [4] (setting [7]) it was 88.4%; in experiment [4] (setting [8]), 105%. For the same compound, the differential viability (reversal) in experiment [4] (H69AR cells + 2 uM doxorubicin) was 16.3% (inactive). The inhibition is -1.17% (inactive) in experiment [5] and 0.33% (inactive) in experiment [6].

With `c1ccc(-c2cc(CSc3nc4ccccc4[nH]3)on2)cc1`, the viability was 94% (inactive) in experiment [1]; 91.8% (inactive) in experiment [2]; 102% (inactive) in experiment [3]; 86.5% in experiment [4] (setting [7]); 102% in experiment [4] (setting [8]). In experiment [4] (H69AR cells + 2 uM doxorubicin), the differential viability (reversal) was 15.5% (inactive). In addition, the inhibition is -6.13% (inactive) in experiment [5] and 3.09% (inactive) in experiment [6].

Regarding `COC(=O)C1CCN(C(=O)CN2C(=O)NC(CCc3ccccc3)C2=O)CC1` (configuration not stated), the viability in experiment [1] was 119% (inactive); in experiment [2], 94.2% (inactive); in experiment [3], 91.7% (inactive); in experiment [4] (setting [7]), 90.9%; in experiment [4] (setting [8]), 91.7%. In addition, the differential viability (reversal) in experiment [4] (H69AR cells + 2 uM doxorubicin) was 0.73% (inactive). Besides, the inhibition in experiment [5] is -1.92% (inactive); in experiment [6], 3.87% (inactive).

As for `O=S(=O)(NC1CCCCC1NS(=O)(=O)c1ccc(F)cc1)c1ccc(F)cc1` (configuration not stated), the viability was 106% (inactive) in experiment [1]; 91.2% (inactive) in experiment [2]; 94.1% (inactive) in experiment [3]; 95.8% in experiment [4] (setting [7]); 94.1% in experiment [4] (setting [8]). The differential viability (reversal) in experiment [4] (H69AR cells + 2 uM doxorubicin) was -1.67% (inactive). The inhibition in experiment [5] is -4.68% (inactive); in experiment [6], 6.07% (inactive).

In the case of `COc1ccc(C(C)NC(=O)c2ccoc2C)cc1OC` (configuration not stated), the viability in experiment [1] is 83% (inactive); in experiment [2] it was 91.3% (inactive); in experiment [3], 89.8% (inactive); in experiment [4] (setting [7]), 94.7%; in experiment [4] (setting [8]), 89.8%. For the same compound, the differential viability (reversal) in experiment [4] (H69AR cells + 2 uM doxorubicin) is -4.93% (inactive). Further, the inhibition in experiment [5] was -6.16% (inactive); in experiment [6], 1.82% (inactive).

Regarding `CCOC(=O)C1CN(S(=O)(=O)c2ccc(C)cc2)CCN1S(=O)(=O)c1ccc(C)cc1` (configuration not stated), the viability was 100% (inactive) in experiment [1]; 101% (inactive) in experiment [2]; 84.5% (inactive) in experiment [3]; 101% in experiment [4] (setting [7]); 84.5% in experiment [4] (setting [8]). In experiment [4] (H69AR cells + 2 uM doxorubicin), the differential viability (reversal) was -16.3% (inactive). Further, the values for the inhibition in experiment [5] and in experiment [6] were -2.6% (inactive) and -1.8% (inactive), respectively.

With `O=C(NCCC1=CCCCC1)C1CCN(S(=O)(=O)c2cnc[nH]2)CC1`, the viability in experiment [1] was 83% (inactive); in experiment [2], 111% (inactive); in experiment [3], 104% (inactive); in experiment [4] (setting [7]), 88.1%; in experiment [4] (setting [8]) it was 104%. For the same compound, the differential viability (reversal) in experiment [4] (H69AR cells + 2 uM doxorubicin) was 15.5% (inactive). Further, the results for the inhibition in experiment [5] and in experiment [6] were -5.6% (inactive) and -1.27% (inactive), respectively.
